# This is a sample that favours compounds with a hit; in the whole collection about 2.1% have one here.
# Ins promoter up = MIN6 insulin promoter up-regulation | MIN6 insulin promoter-GFP reporter, high-content imaging; hits give high values | 190,000 tested, 0.3% active | AID 1625 | z-score at 5 µM;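 active means z-score above 3 at 5 µM with at least 500 cells counted in the well; inconclusive means wells under 500 cells, flagged as cytotoxic or low count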
# PERK inh = inhibitors of human PERK kinase; Q9NZJ5; CHO PERK-DD fusion, SEAP luminescence translation reporter; inhibition, % at 5.6 µM; 220,000 tested, 0.17% active;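 active means inhibition above the mean inhibition of all tested compounds plus 3 SD, set separately per screening campaign, cut at about 2.9% in these data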;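 further: PERK kinase domain activated by AP20187 dimerizer at 100 nM; 0% = DMSO with dimerizer and 100% = rapamycin at 8.4 µM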
# Dynein transport = blocks dynein driven cargo transport along microtubules; 3617.4 mouse cells, GR-EGFP nuclear translocation imaging; test concentration mostly 20 µM; stimulated with dexamethasone, 1 µM; hits give low values; z-score, hits read low; 220,000 tested, 0.47% active; AID 1381;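 active means plate z-score of nuclear minus cytoplasmic receptor signal below a set negative limit, without overly bright fluorescence or cell loss, cut at about -3.5 in these data, passing the limit was not always enough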;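 further: z-score of nuclear minus cytoplasmic ring GR-EGFP intensity difference per well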
#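 Buffer or medium: tetracycline-free induction medium containing charcoal-stripped FBS / Reagent: dexamethasone agonist, 1.0 µM final, for 30 min / Technique: automated 10x imaging of fixed Hoechst-stained cells / Times: induction 48 h, compound 1 h, agonist 30 min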
# INS promoter inh = TRM-6 insulin promoter activity inhibition | 130,000 tested, 0.9% active | inhibition, % at 2 µM | TRM-6 cells (human fetal islet line), insulin promoter-eGFP reporter, imaging; reporter expression induced with tamoxifen | AID 1273;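 active means inhibition above the mean plus 3 SD, with well images judged a real hit on visual review, cut at about 60% in these data, passing the limit was not always enough; inconclusive means inhibition over the cutoff but images rejected on review; inactive means inhibition not above the cutoff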
# Autophagy mod = autophagy modulation, high-content screen; AID 463193; 190,000 tested, 0.98% active; calls only at 10 µM (by protocol); MEF GFP-LC3 puncta imaging; test concentration mostly 10 µM;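 active means percentage of spot-positive cells more than 3 SD above its plate mean, without a fluorescence outlier flag or 80% toxicity; inconclusive means no clear call, values can overlap the other calls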;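 further: spot-positive cell cutoff set from DMSO-treated cells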
# Active calls of the source: *; i = inactive; ? = inconclusive; nt = no result shown; + = active, no number.
SMILES,Ins promoter up,PERK inh,Dynein transport,INS promoter inh,Autophagy mod
Cc1cc(=O)[nH]c(SCC(=O)Nc2ccc3c(c2)OCCO3)n1,0.3,3.3*,0.98,nt,i
O=C(Nc1ccccc1F)c1ccc(OCc2ccccc2)cc1,-0.02,1,1.8,-25,+
O=C(COc1ccc(Cl)cc1)NCc1nnc(SCC(=O)NC2CCCCC2)o1,3.3*,-1,-0.95,21,i
COc1ccc(N2CCN(C(=O)CN(c3ccc(Br)cc3)S(C)(=O)=O)CC2)cc1,-1.2,-3,2.6,75*,i
Fc1ccccc1CSCc1nc2ccccc2[nH]1,-0.1,0,-1.4,nt,+
O=C(NCC1CCCO1)c1cc2c(s1)CS(=O)(=O)C2 (stereo not given),0.02,-1,0.21,16,+
Cc1ccccc1OCc1nc2ccccc2c(=O)n1/N=C/c1cn[nH]c1-c1ccccc1,-1.2,-1,0.28,-64,+
Oc1ccccc1-c1nc(NCC2CCCO2)c2ccccc2n1 (stereo not given),0.02,0,-0.66,nt,i
CCNC(=O)CSc1nnc(-c2cc(-c3ccc(Cl)cc3)nc3ccccc23)o1,-0.73,-1,-0.14,nt,i
COc1ccc(-n2nnnc2-c2ccccc2)cc1,-2.4,-1,0.079,-45,+
O=C(CSc1ccncc1)Nc1ccc(S(=O)(=O)Nc2nccs2)cc1,0.58,0,0.87,nt,i
O=C(CSc1ccc2nnc(-c3ccccc3)n2n1)NCc1ccco1,-0.34,-1,0.3,nt,i
COC(=O)c1c[nH]n2c(=O)c(Cc3ccc(F)cc3Cl)c(C)nc12,3.4*,0,1.9,nt,i
Cc1cc2c(cc1C)CSC(c1c(O)ccc3ccccc13)SC2,-0.6,-1,1,48,i
C=CCNc1sc(C(=O)c2ccc(Br)s2)c(N)c1C#N,nt,0,-0.36,nt,+
Cc1nn(C(C)C(=O)O)c2ccccc12 (stereo not given),0.43,2,-0.45,nt,i
CCOC(=O)C1CCN(C(=O)CSc2n[nH]c(=O)[nH]c2=O)CC1,0.3,3,-1,81*,i
CC(C)(C)NC(=O)NC(=O)CN1CCN(c2ncc(C(F)(F)F)cc2Cl)CC1,0.23,-1,-0.65,68*,i
O=C1NC(=Nc2ccc(F)cc2)CS1,-0.58,0,1.7,-183,+
O=C(/C=C/c1ccccc1)c1ccccn1,0.2,1,-3.8*,39,i
CC(C)(C)OC(=O)N1CCC2(CC1)C(C#N)=C(N)OC1=C2C(=O)CCC1,-1.3,0,0.43,60,i
CN(C)C=Nc1c(Br)cc(Br)c2nonc12,nt,0,-3.3,-203,+
CC(C)(C)c1ccc(C(=O)NC(=S)Nn2cnnc2)cc1,-0.44,1,-0.59,nt,i
Cc1ccccc1NC(=O)C(=Cc1ccc(C(=O)O)cc1)C(=O)Nc1ccccc1C,1.1,1,-2.6,-28,i
Oc1ccc(Nc2nc(N3CCCC3)c3ccccc3n2)cc1,?,-1,-1.1,nt,+
SMILES,Ins promoter up,PERK inh,Dynein transport,INS promoter inh,Autophagy mod
COc1ccc(C(=O)CCN2CCN(c3ccccc3F)CC2)cc1,1.1,0,-0.83,-26,i
COc1ccc(NC(=S)NC(NC(=O)c2ccc(Cl)cc2Cl)C(Cl)(Cl)Cl)c([N+](=O)[O-])c1 (stereo not given),-1.1,-1,-0.6,-113,+
CCOC(=O)c1[nH]c(C)c(C(=O)c2cc(F)ccc2F)c1C,-1.8,1,-0.47,70*,+
CN1CCN(c2ccc(-c3ccc4ccccc4n3)cc2)CC1,2,1,1.1,nt,+
N=c1n(CCN2CCOCC2)c2ccccc2n1CC(=O)c1ccc(Cl)c(Cl)c1,0.43,-2,-0.49,nt,i
Cc1cc(=O)[nH]c(SCC(=O)Nc2nnc(CC(C)C)s2)n1,-0.29,1,0.47,?,i
COC(=O)C/C=C/[C@@H](C)[C@@H](/C=N/OCC[C@@H]1C=C[C@H](OC(C)=O)[C@@H](COC(C)=O)O1)NS(=O)(=O)c1ccc(C)cc1,1.1,0,-0.48,24,+
CCCc1ccc(OCC(=O)NNC(=O)c2cccnc2)cc1,nt,1,0.2,35,i
COc1ccccc1NC(=O)CSc1nnc(CCC(=O)Nc2ccccc2F)n1C,0.62,3.9*,-0.24,nt,nt
Cc1cc(C)nc(/N=C(\NC(=O)C(C)(C)C)Nc2ccc(F)cc2)n1,-0.25,1,1.5,nt,nt
